Reference: ChEMBL document CHEMBL4433203, “Design, synthesis, and evaluation of isoflavone analogs as multifunctional agents for the treatment of Alzheimer's disease” (Eur J Med Chem, 2019)
Calls of active or inactive are those of the source. The calls are words filed in the database; no cut-off is given here.

Legend:
[1] = molecular target: T1, Histamine H3 receptor (Homo sapiens, UniProt Q9Y5N1); assay: Inhibition of human H3R expressed in methylhistamine-induced human H3-bla U2OS cells at 10 uM incubated for 30 mins by beta-lactamase complementation technology relative to control; assay type: cell-based
T1 sequence (Q9Y5N1 whole entry): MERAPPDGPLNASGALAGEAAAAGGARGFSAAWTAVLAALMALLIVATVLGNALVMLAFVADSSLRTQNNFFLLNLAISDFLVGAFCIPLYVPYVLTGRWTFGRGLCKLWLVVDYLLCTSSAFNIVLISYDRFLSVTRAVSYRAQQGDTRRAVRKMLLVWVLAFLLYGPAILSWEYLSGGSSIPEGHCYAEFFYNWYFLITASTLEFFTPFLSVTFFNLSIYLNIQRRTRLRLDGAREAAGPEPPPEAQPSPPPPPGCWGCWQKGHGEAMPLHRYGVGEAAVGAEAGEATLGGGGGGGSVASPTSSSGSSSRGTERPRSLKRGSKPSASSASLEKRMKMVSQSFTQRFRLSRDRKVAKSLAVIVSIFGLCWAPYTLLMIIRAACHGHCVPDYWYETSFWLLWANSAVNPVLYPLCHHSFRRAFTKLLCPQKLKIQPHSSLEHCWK

[2] = molecular target: Cholinesterase (Mus musculus, UniProt Q03311); assay: Inhibition of mouse plasma BuChE using S-butyrylacetylthiocholine iodide as substrate measured after 30 mins by Ellman's method relative to control
Cholinesterase, sequence (Q03311 whole entry): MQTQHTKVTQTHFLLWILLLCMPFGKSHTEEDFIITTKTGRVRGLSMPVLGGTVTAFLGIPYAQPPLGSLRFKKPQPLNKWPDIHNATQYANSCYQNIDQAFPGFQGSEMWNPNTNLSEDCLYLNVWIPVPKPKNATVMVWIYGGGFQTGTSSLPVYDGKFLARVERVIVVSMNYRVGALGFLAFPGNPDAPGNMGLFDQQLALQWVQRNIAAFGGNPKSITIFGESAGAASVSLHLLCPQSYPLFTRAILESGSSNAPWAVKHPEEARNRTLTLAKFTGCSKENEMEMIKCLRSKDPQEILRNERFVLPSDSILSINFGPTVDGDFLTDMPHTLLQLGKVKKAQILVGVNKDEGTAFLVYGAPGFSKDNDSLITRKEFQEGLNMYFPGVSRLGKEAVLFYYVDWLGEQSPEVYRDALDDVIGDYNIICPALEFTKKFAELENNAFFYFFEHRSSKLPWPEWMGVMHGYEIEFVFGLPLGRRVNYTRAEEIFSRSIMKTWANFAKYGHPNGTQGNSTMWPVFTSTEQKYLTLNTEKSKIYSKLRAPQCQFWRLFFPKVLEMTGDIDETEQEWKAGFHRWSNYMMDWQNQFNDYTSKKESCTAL

[3] = molecular target: T1, Histamine H3 receptor; assay: Inhibition of human H3R expressed in methylhistamine-induced human H3-bla U2OS cells incubated for 30 mins by beta-lactamase complementation technology; assay type: cell-based
Summary of the method: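 H3-bla U2OS cells co-express human H3R-Gal4-VP16 (TEV site) and β-arrestin/TEV protease with a UAS-β-lactamase reporter. IC50 came from log concentration-inhibition curves. Triplicates, three independent experiments.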

[4] = molecular target: T2, Acetylcholinesterase (Mus musculus, UniProt P21836); assay: Inhibition of mouse brain AChE using acetylthiocholine iodide as substrate measured after 30 mins by Ellman's method
T2 sequence (P21836 whole entry): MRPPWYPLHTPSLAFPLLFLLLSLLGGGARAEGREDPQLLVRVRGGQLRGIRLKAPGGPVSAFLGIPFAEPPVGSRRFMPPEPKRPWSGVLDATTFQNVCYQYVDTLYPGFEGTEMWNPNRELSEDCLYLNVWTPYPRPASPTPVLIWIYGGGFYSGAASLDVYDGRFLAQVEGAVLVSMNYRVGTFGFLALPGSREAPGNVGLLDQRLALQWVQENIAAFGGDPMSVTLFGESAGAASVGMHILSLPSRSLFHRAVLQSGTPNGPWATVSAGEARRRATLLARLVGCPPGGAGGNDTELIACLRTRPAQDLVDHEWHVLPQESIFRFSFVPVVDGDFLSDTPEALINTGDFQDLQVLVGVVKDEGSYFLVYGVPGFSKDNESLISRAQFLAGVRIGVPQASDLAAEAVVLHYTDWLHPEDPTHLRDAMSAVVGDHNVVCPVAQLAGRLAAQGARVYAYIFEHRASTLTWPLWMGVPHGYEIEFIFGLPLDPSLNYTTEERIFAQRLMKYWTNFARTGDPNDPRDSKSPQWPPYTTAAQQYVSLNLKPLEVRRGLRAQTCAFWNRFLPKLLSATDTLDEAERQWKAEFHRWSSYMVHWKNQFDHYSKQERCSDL

[5] = molecular target: T3, Acetylcholinesterase (Mus musculus) (UniProt P21836); details: at 10 µM
T3 sequence (whole entry): T2 sequence (P21836 whole entry)

[6] = Antioxidant activity assessed as AAPH radical scavenging activity preincubated for 15 mins with fluorescein before AAPH addition and recorded every 2 mins for 160 mins by ORAC-FL assay; assay type: functional
Summary of the method: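 ORAC-FL assay in 75 mM PBS, pH 7.4. Compound was preincubated with fluorescein (20 nM final) for 15 min at 37 °C, then AAPH (18 mM final) was added. Fluorescence (ex 460/em 520 nm) was read every 2 min for 160 min. Net area under the decay curve, blank-normalized, is expressed as µM Trolox equivalents per µM compound. Duplicates, ≥3 independent assays.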

[7] = Cytotoxicity in human SH-SY5Y cells assessed as reduction in cell viability after 72 hrs incubation by MTT assay
[8] = test system: BV-2; assay: Antiinflammatory activity in mouse BV2 cells assessed as reduction in LPS-induced IL-6 production at 10 uM pretreated for 1 hr followed by LPS challenge and measured after 24 hrs by ELISA assay; assay type: functional, cell-based
[9] = test system: BV-2; assay: Antiinflammatory activity in mouse BV2 cells assessed as reduction in LPS-induced TNF-alpha production at 10 uM pretreated for 1 hr followed by LPS challenge and measured after 24 hrs by ELISA assay; assay type: functional, cell-based
[10] = test system: SH-SY5Y; assay: Neuroprotective activity against copper-induced cytotoxicity in human SH-SY5Y cells expressing APP Swedish mutant assessed as increase in cell viability at 10 uM pre-incubated for 2 hrs followed by copper addition and measured after 24 hrs by MTT assay; assay type: functional, cell-based

Compound | inhibition [1] [%] | IC50 ([2]; read-out: IC50) [µM] | IC50 ([3]; read-out: IC50) [µM] | IC50 ([4]; read-out: IC50) [µM] | inhibition [5] [%] | Activity [6] [equiv/µM] | further results
O=c1c(-c2ccc(OCCN3CCCCC3)cc2)coc2cc(OCCN3CCCCC3)ccc12 | 71.5 | 2.92 | 1.94 | 0.35 | 82.8 | 0.14 | –
Cc1c(C)c2c(c(C)c1O)CCC(C)(C(=O)O)O2 (stereo not given) | – | – | – | – | – | 1 | –
COc1ccc(-c2coc3cc(OCCNc4c5c(nc6ccccc46)CCCC5)ccc3c2=O)cc1 | 60.5 | 0.38 | > 10 | 0.96 | 85.8 | 0.01 | –
S=C(NC1CCCCC1)N1CCC(c2cnc[nH]2)CC1 [THIOPERAMIDE] | 71.1 | – | – | – | – | – | CC50 at 72 h ([7]; SH-SY5Y cells): 85.8 µM
COc1ccc(-c2coc3cc(OCCOCCN4CCCCC4)ccc3c2=O)cc1 | 30.3 | > 50 | > 50 | > 50 | 35 | 0.01 | –
COc1ccc(-c2coc3cc(OCCCCN4CCCCC4)ccc3c2=O)cc1 | – | 8.83 | 0.73 | 3.98 | – | 0.07 | –
COc1ccc(-c2coc3cc(OCCNC(=O)OC(C)(C)C)ccc3c2=O)cc1 | – | – | – | – | -0.17 | 0.05 | IC50 [2]: Not Active; IC50 ([3]; u2os): Not Active; IC50 [4]: Not Active
O=c1c(-c2ccc(OCCN3CCCCC3)cc2)coc2cc(OCCN3CCCC3)ccc12 | – | 4.55 | 2.07 | 0.71 | – | 0.14 | –
CCN(C)CCCOc1ccc2c(=O)c(-c3ccc(OC)cc3)coc2c1 | – | – | 0.52 | 22.6 | – | 0.12 | –
COc1ccc(-c2coc3cc(OCCNC4CCCC4)ccc3c2=O)cc1 | 47.1 | 5.98 | > 50 | 4.5 | 78.5 | 0.01 | –
O=c1c(-c2ccc(OCCN3CCCCC3)cc2)coc2cc(OCCCCN3CCCCC3)ccc12 | 72.4 | 2.49 | 0.41 | 0.2 | 85.1 | 0.11 | –
CCN(C)CCCCOc1ccc2c(=O)c(-c3ccc(OC)cc3)coc2c1 | – | – | 0.43 | 9.47 | – | 0.11 | –
COc1ccc(-c2coc3cc(OCCN)ccc3c2=O)cc1.Cl | -6.69 | – | – | > 50 | 16.9 | 0.08 | IC50 [2]: Not Active; IC50 ([3]; u2os): Not Active
COc1cc2c(cc1OC)C(=O)C(CC1CCN(Cc3ccccc3)CC1)C2 (stereo not given) [DONEPEZIL] | – | – | – | – | – | – | CC50 at 72 h ([7]; sh-sy5y): 25.1 µM; Activity [8]: inactive; Activity [9]: inactive; Activity [10]: inactive
CCN(C)C(=O)Oc1cccc([C@H](C)N(C)C)c1 [RIVASTIGMINE] | – | – | – | – | – | – | CC50 at 72 h ([7]; SH-SY5Y cells): 67.8 µM
COc1ccc(-c2coc3cc(OCCN4C(=O)c5ccccc5C4=O)ccc3c2=O)cc1 | – | – | – | > 50 | 11.2 | 0.01 | IC50 [2]: Not Active; IC50 ([3]; u2os): Not Active
O=c1c(-c2ccc(O)cc2)coc2cc(OCCCCN3CCCCC3)ccc12 | 6.88 | 24.8 | > 50 | 26.8 | 63.4 | 0.88 | –
COc1ccc(-c2coc3cc(OCCNC4CCCCC4)ccc3c2=O)cc1 | 41 | 21.6 | > 50 | 5 | 73.7 | 0.01 | –
